Laboratory results from ChEMBL document CHEMBL4020827, “Targeting Multiple Effector Pathways in Pancreatic Ductal Adenocarcinoma with a G-Quadruplex-Binding Small Molecule” (J Med Chem, 2018).

What was measured:
BXPC-3 = assay: Growth inhibition of human BxPC3 cells after 96 hrs by SRB assay; type: functional, cell-based; conditions: BXPC-3, 96 h
Method in brief: (§1)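 Cell lines kept at 37 °C, 5% CO2 in medium with 10% FBS and 2 mM L-glutamine. Compound dissolved in water, filter-sterilised, 10 mM stock diluted into media. Growth read by 96 h sulforhodamine B assay, absorbance at 540 nm. IC50 taken from mean absorbance per concentration as % of untreated wells, >3 individual determinations with standard deviations.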

MIA PaCa-2 [1] = assay: Antitumor activity against human MIAPaCa2 cells xenografted in CD-1 nude mouse assessed as change in tumor volume at 15 mg/kg, iv administered twice weekly for 4 weeks measured on day 29 relative to control; type: functional
Method in brief: (§2)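 Female CD-1 nude mice (2-3 months, 20−25 g) given 5 x 10^6 MIA PaCa-2 cells subcutaneously in right flank with Matrigel; dosing began once tumors were established (approx. 13 days, mean 0.05 cm3). Eight mice/group, IV in saline twice weekly for 28 days (8 doses) against a saline group. Tumors measured by calliper (length × width × height × π/6), with body weight. Student's t test.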

CAPAN-1 = assay: Growth inhibition of human Capan1 cells after 96 hrs by SRB assay; type: functional, cell-based; conditions: CAPAN-1, 96 h; method in brief: as §1
MIA PaCa-2 [2] = assay: Antitumor activity against human MIAPaCa2 cells xenografted in CD-1 nude mouse assessed as change in tumor volume at 15 mg/kg, iv administered twice weekly for 4 weeks measured on day 62 relative to control; type: functional; method in brief: as §2
[3] = Binding affinity to 5'-FAM/3'-TAMRA labeled BCL2 promoter G-quadruplex DNA (unknown origin) assessed as change in melting temperature at 1 uM by FRET assay
Method in brief: (§3)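 FRET melting with FAM/TAMRA dual-labelled oligonucleotides at 400 nM, annealed at 95 °C for 10 min in 60 mM potassium cacodylate pH 7.4 and slowly cooled. Ligand final 1 μM; solution contains 50 mM K+. Fluorescence read every 0.5 °C over 30–100 °C with 30 s hold, excitation 450–495 nm and emission 515–545 nm. ΔTm from curve fitting, triplicate measurements.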

[4] = Binding affinity to 5'-FAM/3'-TAMRA labeled T-loop duplex DNA (unknown origin) assessed as change in melting temperature at 1 uM by FRET assay; method in brief: as §3
[5] = Binding affinity to 5'-FAM/3'-TAMRA labeled HSP90A promoter G-quadruplex DNA (unknown origin) assessed as change in melting temperature at 1 uM by FRET assay
Method in brief: (§4)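 FRET melting of FAM/TAMRA dual-labelled promoter G4 oligonucleotides, 400 nM, annealed at 95 °C for 10 min in 60 mM potassium cacodylate (pH 7.4) then cooled to RT. Ligand at 1 μM in solution with 50 mM K+. Fluorescence (ex 450–495, em 515–545 nm) read every 0.5 °C over 30–100 °C with a 30 sec hold per step. ΔTm from curve fitting; triplicate measurements.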

[6] = Binding affinity to 5'-FAM/3'-TAMRA labeled HSP90B promoter G-quadruplex DNA (unknown origin) assessed as change in melting temperature at 1 uM by FRET assay; method in brief: as §3
A549 = assay: Growth inhibition of human A549 cells after 96 hrs by SRB assay; type: functional, cell-based; conditions: A549, 96 h; method in brief: as §1
[7] = Toxicity in iv dosed CD-1 nude mouse assessed as death measured up to 72 hrs; type: organism-based; conditions: in vivo
Method in brief: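 CD1 nude mice, two per group, given single IV doses in saline (10, 20, 30, 35, 40, 45, 50 and 60 mg/kg), with repeat dosing weekly. Watched for adverse effects for up to 72 h. Tolerated dose taken as highest cohort in which all mice survived without observed ill-effects.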

Homo sapiens = species on record: Homo sapiens; assay: Binding affinity to 5'-FAM/3'-TAMRA labeled human telomeric F21T G-quadruplex DNA assessed as change in melting temperature at 1 uM by FRET assay; method in brief: as §3
[8] = Binding affinity to 5'-FAM/3'-TAMRA labeled human telomeric F21T G-quadruplex DNA by fluorescence anisotropy titration method
[9] = Binding affinity to 5'-FAM/3'-TAMRA labeled KRAS32 promoter G-quadruplex DNA (unknown origin) assessed as change in melting temperature at 1 uM by FRET assay; method in brief: as §4
[10] = Binding affinity to 5'-FAM/3'-TAMRA labeled KRAS21 promoter G-quadruplex DNA (unknown origin) assessed as change in melting temperature at 1 uM by FRET assay; method in brief: as §4
MIA PaCa-2 [11] = assay: Growth inhibition of human MIAPaCa2 cells after 96 hrs by SRB assay; type: functional, cell-based; conditions: MIA PaCa-2, 96 h; method in brief: as §1
[12] = Selectivity index, ratio of IC50 for human WI38 cells to IC50 for human MIAPaCa2 cells; type: functional
Method in brief: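 SRB growth-inhibition assay over 96 h with compounds dissolved in water; cells grown in 10 % FBS at 37 °C, 5% CO2. Absorbance at 540 nm as a percentage of untreated wells gives the IC50. Values are averages of >3 determinations, with the ratio taken as WI-38 IC50 over MIA PaCa-2 IC50.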

| Structure (SMILES) | IC50 (BXPC-3) [nM] | Activity (MIA PaCa-2 [1]) [%] | IC50 (CAPAN-1) [nM] | Activity (MIA PaCa-2 [2]) [%] | ΔTm [3] [°C] | ΔTm [4] [°C] | ΔTm [5] [°C] | ΔTm [6] [°C] | IC50 (A549) [nM] | MTD at 72 h [7] [mg/kg] | ΔTm (Homo sapiens) [°C] | Kd [8] [nM] | ΔTm [9] [°C] | ΔTm [10] [°C] | IC50 (MIA PaCa-2 [11]) [nM] | Ratio IC50 [12] |
| --- | --- | --- | --- | --- | --- | --- | --- | --- | --- | --- | --- | --- | --- | --- | --- | --- |
| Nc1ccn([C@@H]2O[C@H](CO)[C@@H](O)C2(F)F)c(=O)n1 [GEMCITABINE] | 6 | -66.7 | 19 | -61.7 |  |  |  |  |  |  |  |  |  |  |  |  |
| CN1CCN(CCCNc2cc3c4c(c(NCCCN5CCN(C)CC5)cc5c4c2C(=O)N(CCCN2CCOCC2)C5=O)C(=O)N(CCCN2CCOCC2)C3=O)CC1 |  | -66.7 |  | -56.7 | 26.4 | 4.9 | 33.1 | 28.6 | 19 | 25 | 26.6 | 20 | 19.8 | 22.5 | 11 | 21 |
